For orientation: EC50 means the concentration needed to bring the measured effect to its halfway point.

Data on one compound can be found in ChEMBL document CHEMBL3351394 (J Med Chem, 2014).

Series [1] deals with T1, G-protein coupled bile acid receptor 1 (Homo sapiens, UniProt Q8TDU6).
T1 sequence (Q8TDU6 whole entry): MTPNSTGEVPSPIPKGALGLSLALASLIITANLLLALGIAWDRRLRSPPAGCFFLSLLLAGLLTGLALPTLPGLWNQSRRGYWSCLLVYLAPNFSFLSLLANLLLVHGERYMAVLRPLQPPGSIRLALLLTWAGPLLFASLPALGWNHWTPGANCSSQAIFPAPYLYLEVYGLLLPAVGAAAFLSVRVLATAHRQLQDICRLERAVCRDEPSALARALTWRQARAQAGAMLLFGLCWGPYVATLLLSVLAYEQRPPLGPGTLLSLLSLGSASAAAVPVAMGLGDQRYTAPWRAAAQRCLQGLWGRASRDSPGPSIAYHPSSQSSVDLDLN
The series is described as follows: Activity at TGR5 in human NCI-H716 cells assessed as effect on intracellular cAMP accumulation incubated for 60 mins by HTR-FRET assay. The class given is functional, cell-based. The method in brief:
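NCI-H716 cells on Matrigel-coated plates were stimulated 24 h after plating with increasing compound concentrations for 60 min at 37 °C in OptiMEM containing 1 mM IBMX. Intracellular cAMP was read by HTRF (Lance kit).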

Series [2] deals with T2, Bile acid receptor (Homo sapiens) (UniProt Q96RI1).
T2 sequence (whole entry): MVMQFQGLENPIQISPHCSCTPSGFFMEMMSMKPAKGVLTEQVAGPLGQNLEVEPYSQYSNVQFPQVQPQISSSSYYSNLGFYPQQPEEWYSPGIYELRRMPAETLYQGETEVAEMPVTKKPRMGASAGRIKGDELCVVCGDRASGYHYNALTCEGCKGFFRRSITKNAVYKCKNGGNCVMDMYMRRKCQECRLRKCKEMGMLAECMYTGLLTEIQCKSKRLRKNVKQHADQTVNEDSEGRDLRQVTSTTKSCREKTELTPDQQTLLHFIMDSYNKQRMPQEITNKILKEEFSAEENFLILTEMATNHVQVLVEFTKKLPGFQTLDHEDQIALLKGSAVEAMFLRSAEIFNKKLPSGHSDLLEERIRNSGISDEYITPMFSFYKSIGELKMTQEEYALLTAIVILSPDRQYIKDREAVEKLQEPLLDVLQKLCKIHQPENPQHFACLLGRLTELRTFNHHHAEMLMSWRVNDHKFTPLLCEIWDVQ
Nature of the series: Agonist activity at FXR in human HepG2 cells assessed as induction of SHP mrNA expression at 1 uM by quantitative PCR method. The class given is cell-based. In outline:
(§1)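 HepG2 cells were seeded at 2 × 10⁶ per well. After 24 h they were switched to MEM with 1% charcoal-stripped FCS, and 24 h later dosed with compound (0.1, 0.3, 1, 3, 10 μM; 0.1% DMSO final) for 24 h. Total RNA was reverse transcribed and analysed by qPCR, GAPDH-normalized, ΔΔCt method. Samples were run in duplicate in ≥4 independent experiments.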

The target in series [3] is T2, Bile acid receptor (Homo sapiens). Nature of the series: Agonist activity at FXR in human HepG2 cells assessed as induction of IBABP mrNA expression at 0.3 uM by quantitative PCR method. Type of series: cell-based.
The species named for another series is Homo sapiens. The series is described as follows: Selectivity index, ratio of EC50 for GAL4-tagged PPARdelta (unknown origin) to EC50 for human FXR.
In series [4] the target is T3, Peroxisome proliferator-activated receptor gamma (Homo sapiens) (UniProt P37231).
T3 sequence (whole entry): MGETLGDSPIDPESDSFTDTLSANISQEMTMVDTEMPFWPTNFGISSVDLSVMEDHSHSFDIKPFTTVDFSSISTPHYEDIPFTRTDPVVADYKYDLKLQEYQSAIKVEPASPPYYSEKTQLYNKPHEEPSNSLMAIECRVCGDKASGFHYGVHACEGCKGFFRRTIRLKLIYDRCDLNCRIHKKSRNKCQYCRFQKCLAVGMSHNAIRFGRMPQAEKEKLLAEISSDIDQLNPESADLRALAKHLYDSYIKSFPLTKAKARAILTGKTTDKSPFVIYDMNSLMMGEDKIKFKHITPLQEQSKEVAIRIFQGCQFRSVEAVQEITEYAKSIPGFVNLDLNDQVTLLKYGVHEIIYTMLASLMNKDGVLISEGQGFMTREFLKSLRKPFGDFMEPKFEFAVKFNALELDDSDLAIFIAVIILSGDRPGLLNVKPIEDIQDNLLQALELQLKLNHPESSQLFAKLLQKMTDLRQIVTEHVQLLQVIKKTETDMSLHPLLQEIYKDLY
The series is described as follows: (§2) Activity at GAL4-tagged PPARgamma (unknown origin) expressed in COS7 cells assessed as receptor transactivation by luciferase reporter gene assay. Type of series: cell-based. As to conditions: COS-7. The method in brief:
(§3)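 Each PPAR subtype was tested as a Gal4 fusion carrying the human hinge region and LBD (cDNA from human monocytes) in transiently transfected COS-7 cells (Lipofectamine LTX), with a pFR-Luc reporter and pRL-SV40 for normalization. Compound in 0.1% DMSO was added 5 h post-transfection and incubated overnight. Firefly/renilla RLU was scaled to 1 μM GW7647 (α), L165,041 (δ) or pioglitazone (γ).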
On the technique in general: Reporter assays use an easily measured gene product as a stand-in for the process of interest.

In series [5] the target is T4, Peroxisome proliferator-activated receptor gamma (Homo sapiens, UniProt P37231).
T4 sequence (P37231 whole entry): T3 sequence (whole entry)
The series is described as §2. Type of series: cell-based, COS-7. In outline: as §3

Series [6] concerns the target T2, Bile acid receptor (Homo sapiens). The series is described as follows: Agonist activity at FXR in human HepG2 cells assessed as induction of OSTalpha mrNA expression at 3 uM by quantitative PCR method. Type of series: cell-based. The method in brief:
as §1

For series [7] the target is unchanged. The series is described as follows: Agonist activity at FXR in human HepG2 cells assessed as induction of CYP7A1 mrNA expression at 3 uM by quantitative PCR method. The class given is cell-based. In outline: as §1
For series [8] the target is unchanged. The series is described as follows: Agonist activity at FXR in human HepG2 cells assessed as induction of BSEP mrNA expression at 0.1 uM by quantitative PCR method. The class given is cell-based. In outline: as §1
The target is the same in series [9]. The series is described as follows: Agonist activity at FXR in human HepG2 cells assessed as induction of OSTalpha mrNA expression at 10 uM by quantitative PCR method. Type of series: cell-based. In outline: as §1
Series [10] shares this target. The series is described as follows: Agonist activity at FXR in human HepG2 cells assessed as induction of OSTalpha mrNA expression at 1 uM by quantitative PCR method. The class given is cell-based. The method in brief: as §1
The target is the same in series [11]. The series is described as follows: Agonist activity at FXR in human HepG2 cells assessed as induction of IBABP mrNA expression at 3 uM by quantitative PCR method. Type of series: cell-based.
The target is the same in series [12]. The series is described as follows: Agonist activity at FXR in human HepG2 cells assessed as induction of CYP7A1 mrNA expression at 0.3 uM by quantitative PCR method. The class given is cell-based. In outline:
as §1

The next series has as its system HepG2. The series is described as follows: Cytotoxicity against human HepG2 cells assessed as compound concentration causing reduction in cell viability by WST1 assay. Type of series: cell-based. In outline: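 WST-1 viability in HepG2 cells (3 × 10⁴ per well) in DMEM with 1% FCS, after 48 h exposure to 1, 10, 30 and 100 μM compound. Controls were Revlotron 100 μM (positive) and zileuton 100 μM or DMEM/1% DMSO (negative). WST reagent was added for 45 min and absorbance read at 450/620 nm; untreated set as 100%. Three repeats in triplicate.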
In general terms: Tetrazolium dyes change colour on reduction, which living cells bring about.

The target in series [13] is T2, Bile acid receptor (Homo sapiens). Nature of the series: Agonist activity at FXR in human HepG2 cells assessed as induction of BSEP mrNA expression at 10 uM by quantitative PCR method. Type of series: cell-based. The method in brief:
as §1

The target is the same in series [14]. Nature of the series: Agonist activity at FXR in human HepG2 cells assessed as induction of OSTalpha mrNA expression at 0.1 uM by quantitative PCR method. Type of series: cell-based. In outline: as §1

SMILES strings stand for the structures.

In the case of `COc1ccc(C(=O)Nc2cccc(C(=O)O)c2)c(NC(=O)c2ccc(C(C)(C)C)cc2)c1`, the concentration for a half-maximal effect (EC50) in [1] stood at 30 µM; in series [5], 2.99 µM. Further, the Activity worked out at 181% in [2]; 145% in series [3]; 149% in series [6]; 67% in series [7]; 294% in series [8]; 234% in series [9]. The Activity in series [10] was 140%; in series [11], 168%; in [12] it was 59%; in the series with HepG2, “>= 30 uM”; in [13] it was 308%; in series [14], 151%. For the same compound, the Ratio EC50 in the series filed under Homo sapiens is more than 1000. For the same compound, the Emax in [4] came out at 81%.
